In the library only some 11% were active in any assay of this set; here they are far more common.
S1P3 agonist: human S1P3 receptor agonists, primary screen, cell-based, primary and confirmation, NFAT-BLA reporter; activation, % at 4.5 µM; Sphingosine 1-phosphate receptor 3 (Homo sapiens), Q99500; S1P3 NFAT-BLA reporter cells, agonism, FRET ratio; relative to 1 µM S1P, basal subtracted; AID 373, 2006; 0.1% of 60,000 active;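 active = activation above the screen-wide mean plus 3 SD, cut at about 4.5% in these data, passing the limit was not always enough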
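Assay system: stable CHO line with human S1P3, Gα16, NFAT-BLA reporter; Detection: FRET β-lactamase substrate fluorescence, excitation 405 nm, 460/535 nm emission ratio, background-subtracted; Read-out: percent activation versus median 1 µM S1P response, basal-subtracted, per plate; Incubation: cells plated overnight, compound 4 h 37 °C, substrate 2 h RT.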
M1 ag: M1 muscarinic receptor agonists, primary screen, CHO-M1 cells, Fluo-4 calcium, agonist mode | Muscarinic acetylcholine receptor M1 | Fluo-4 calcium fluorescence; hits give high values | B-score at 10 µM | 3% of 64,000 active | AID 626, 2007;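 active = fluorescence rise, raw or as B-score row- and column-corrected plate score, outside the 99.7% band of its plate's samples, either direction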
M1 antagonist: antagonists of rat M1 muscarinic receptor; Muscarinic acetylcholine receptor M1 (Rattus norvegicus), P08482; CHO-M1 cells, Fluo-4 calcium, ACh EC80 antagonist mode; hits give low values; B-score at 10 µM; 3.4% of 64,000 active; AID 628, 2007;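 active = calcium fluorescence response, raw or row-and-column corrected B-score, differing from the plate sample mean either way at a set confidence level, mostly lower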
Target sequence (P08482 whole entry, looked up): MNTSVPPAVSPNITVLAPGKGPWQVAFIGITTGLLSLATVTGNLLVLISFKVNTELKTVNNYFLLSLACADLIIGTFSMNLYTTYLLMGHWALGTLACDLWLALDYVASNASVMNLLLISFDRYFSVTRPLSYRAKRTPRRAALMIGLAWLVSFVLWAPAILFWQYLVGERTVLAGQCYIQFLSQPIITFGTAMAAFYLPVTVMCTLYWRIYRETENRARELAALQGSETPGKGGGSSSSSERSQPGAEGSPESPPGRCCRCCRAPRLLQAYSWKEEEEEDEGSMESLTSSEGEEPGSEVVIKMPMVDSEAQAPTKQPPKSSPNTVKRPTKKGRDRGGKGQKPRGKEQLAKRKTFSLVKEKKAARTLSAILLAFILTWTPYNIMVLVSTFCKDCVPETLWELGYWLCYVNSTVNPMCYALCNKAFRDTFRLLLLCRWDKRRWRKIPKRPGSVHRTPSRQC
D1 allo mod: D1 CRE-luciferase signal change, two-sided – cell-based, HEK293 D1, dopamine EC30, D1 allosteric modulator project, primary screen; D(1A) dopamine receptor (Homo sapiens), P21728; dopamine EC30 potentiation; actives deviate in either direction; B-score at 10 µM; 5.9% of 58,000 active; AID 641, 2007;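 active = luminescence count or its row- and column-corrected plate score outside the 99.7% band of the plate's sample wells, on either side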
TNAP act DEA: human TNAP enzyme activators, primary screen, biochemical, luminescent, intermediate phosphate acceptor level; 64,000 tested, under 10 active; AID 813, 2007; purified TNAP, CDP-star luminescence, 100 mM DEA, 30 min; hits give high values; scale: 0 levamisole-inhibited, 1 vehicle-only enzyme; Alkaline phosphatase, tissue-nonspecific isozyme (Homo sapiens), P05186; activation factor at 20 µM;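 active = activation factor of at least 2 at 20 µM, relative to controls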
S1P1 ag pot: S1P1 agonists and agonism potentiators, primary screen, cell-based, primary and confirmation screens, CRE-bla reporter; Sphingosine 1-phosphate receptor 1 (Homo sapiens), P21453; S1P1 CRE-bla cells, forskolin, beta-lactamase FRET, potentiator mode; S1P1 agonist co-added at EC20, 2 nM; 100% = saturating reference agonist, 0% = basal; activation, % at 9.5 µM; 0.57% of 56,000 active; AID 449, 2006;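 active = activation above a cutoff set at the mean activation of all tested compounds plus 3 SD, cut at about 54% in these data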;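 also: forskolin at 4 µM as EC80 and the EC20 agonist is SEW2871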
M1 antag conf: rat M1 muscarinic receptor antagonists, confirmation, CHO cells, Fluo-4 calcium, duplicate; shares compounds with M1 antagonist; ACh EC80 antagonism; hits give low values; calcium response (max-min fluorescence) at 10 µM; 43% of 1,700 active;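 active = calcium response below the same-plate mean of wells given acetylcholine alone at its 80%-effect dose, minus 3 SD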
mGluR4 antag: human mGluR4 response to M1 antagonist hits, M1 allosteric modulator project, cell-based, antagonist mode, secondary assay 1. shares compounds with M1 antagonist. CHO-mGluR4 calcium flux, Fluo-4 fluorescence, glutamate EC80; hits give low values. fluorescence response (max-min) at 10 µM. 0.9% of 1,700 active. AID 678, 2007;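 active = fluorescence response below the plate's average for near-maximal glutamate wells, less 3 SD of those wells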;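 also: raw unnormalized fluorescence span taken in the window right after glutamate addition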
Hits are given with their value; n = inactive; x = no result given.

SMILES	S1P3 agonist	M1 ag	M1 antagonist	D1 allo mod	TNAP act DEA	S1P1 ag pot	M1 antag conf	mGluR4 antag
NC1=NC(c2ccc(F)cc2)n2c(nc3ccccc32)N1 (stereo not given)	n	n	n	n	n	n	x	x
CC(C)=CCCC(C)CN(C)CCc1ccccn1 (stereo not given)	n	n	-3.1	n	n	n	569	n
COC(=O)c1c(C)oc2cc(Br)c(OCC(=O)C(C)(C)C)cc12	x	n	-1.88	n	n	x	n	n
COc1ccccc1CNS(=O)(=O)c1cccc(S(=O)(=O)N2CCOCC2)c1	n	n	-4.7	n	n	n	n	n
CCOC(=O)CC(=O)CSc1nc(C)cc(-c2cccnc2)c1C#N	n	n	n	n	n	n	x	x
COc1ccc(C(=O)NCCn2ccc3ccccc32)c(OC)c1	n	n	n	n	n	n	x	x
Cc1csc2nc(CNS(=O)(=O)c3ccc4c(c3)OCCO4)cn12	n	n	n	n	n	n	x	x
CCOC(=O)c1c(C)oc2ccc(O)c(CN(C)C)c12	n	n	-1.3	n	n	n	n	n
Cc1cc(C)c2cc(CN(CC3CCCO3)C(=O)NC3CCCCC3)c(=O)[nH]c2c1 (stereo not given)	n	n	-3.4	n	n	n	n	n
Cc1ccc(Cn2c(C(=O)NCCCN3CCOCC3)cc3sccc32)cc1	n	n	-3.2	n	n	n	510	n
CN(C)c1ccc(-c2noc(-c3ccccc3O)n2)cc1	n	n	n	n	n	n	x	x
O=C(O)c1ccc(NC(=O)C2CC=CCC2C(=O)O)cc1 (stereo not given)	n	n	-7.23	n	n	n	n	n
CCOC(=O)c1c(NC(=O)C(F)(OC)C(F)(F)F)sc(C(=O)N2CCCCC2)c1C (stereo not given)	n	n	n	n	n	n	x	x
Cc1nnc(C)c2c(C)n(Cc3ccc4c(c3)OCO4)c(C)c12	n	n	-4.5	n	n	n	535	n
Cc1nc2sccn2c(=O)c1CCN1CCC(=C(c2ccc(F)cc2)c2ccc(F)cc2)CC1	n	n	-5.14	n	n	n	324	n
O=C(CCN1CCc2ccccc2C1)Nc1cccc(F)c1	n	n	-1.04	n	n	x	n	n
Brc1ccc(-c2nc(-c3ccccc3)no2)o1	n	n	n	n	n	n	x	x
COc1oc(-c2ccccc2)nc1C(F)(F)F	n	n	n	n	n	n	x	x
Cc1ccc2c(CC(=O)Nc3ccc(N4CCN(C)CC4)cc3C)coc2c1	n	n	-3.17	-4.7	n	n	334	n
CCN1CCN(c2ncc(C(=O)Nc3ccccc3C(=O)OC)c3ccccc23)CC1	n	n	-13.6	n	n	n	166	n
c1ccc2c(-n3cccn3)cccc2c1	n	n	n	n	n	n	x	x
O=C(Nc1nc(-c2ccccc2)cs1)c1ccc(Br)o1	n	n	n	n	n	n	x	x

High-throughput results deposited in PubChem BioAssay by several laboratories.
